MITF act = activators of MITF-driven TRPM1 promoter activity in SK-MEL-5 cells; SK-MEL-5 TRPM1-promoter luciferase, 24 h; % of positive control, neutral wells = 0; activation, % at 12.5 µM; 0.75% of 300,000 active; AID 588334;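 active means mean activation of at least 80% with every replicate also reaching 80%; inconclusive means mean reaches 80% but some replicate falls short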;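 further: 0% = neutral control wells and 100% = parthenolide positive control wells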
SR-BI uptake up = activators of SR-BI mediated HDL lipid uptake; CHO ldlA[mSR-BI] cells, DiI-HDL uptake fluorescence, 3 h; 100 = double the neutral-control signal; 0.096% of 320,000 active; AID 504775; activation, % at 12.5 µM;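 active means mean replicate activation of at least 60% and every replicate at or above 60%; inconclusive means mean or all-replicate condition met, but not both; inactive means mean below 60% and not all replicates reaching 60%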;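 further: 0% = median plate neutral-control signal and 100% = twice that signal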
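Material – SR-BI-overexpressing, LDLR-lacking CHO cells · Medium – BSA-supplemented, HEPES-buffered Ham's F12, pH 7.4 · Doses – single concentration · Times – compound with DiI-HDL co-incubation, 3 h at 37 °C · Measured by – bottom-read fluorescence, 550/595 nm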
Wnt act = activators of Wnt/beta-catenin signaling | Wnt/beta-catenin reporter cell assay, activator, plate reader | 1.2% of 300,000 active | activation, % at 9.35 µM; in the data active means activation above about 30%, passing the limit was not always enough; inconclusive means no clear call, values can overlap the other calls;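 further: 0% = neutral control wells and 100% = positive control wells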
HSF1 activator = increases HSF-1 driven luciferase reporter signal; NIH3T3-HGL HSF-1 luciferase reporter, MG132, 8 h; 100% = twice DMSO control signal; activation, % at 9 µM; 1.7% of 300,000 active;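 active means mean replicate activation of at least 50% with a set share of replicates each reaching 50%; inconclusive means only one of those two conditions met; inactive means mean below 50% and too few replicates reaching it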;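 further: 0% = median of the neutral control wells and 100% = twice that signal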
SR-BI HDL uptake = inhibitors of mouse SR-BI mediated HDL lipid uptake | Q61009 | ldlA[mSR-BI] CHO cells, DiI-HDL uptake fluorescence, 3 h | inhibition, % at 12.5 µM | 0.96% of 320,000 active;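 active means mean replicate inhibition of at least 70% and a set share of replicates each scoring 70 or more; inconclusive means meets just one of the two criteria; inactive means fails both criteria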;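 further: 0% = median of neutral control wells and 100% = median of positive control wells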
Target sequence (Q61009 whole entry, looked up): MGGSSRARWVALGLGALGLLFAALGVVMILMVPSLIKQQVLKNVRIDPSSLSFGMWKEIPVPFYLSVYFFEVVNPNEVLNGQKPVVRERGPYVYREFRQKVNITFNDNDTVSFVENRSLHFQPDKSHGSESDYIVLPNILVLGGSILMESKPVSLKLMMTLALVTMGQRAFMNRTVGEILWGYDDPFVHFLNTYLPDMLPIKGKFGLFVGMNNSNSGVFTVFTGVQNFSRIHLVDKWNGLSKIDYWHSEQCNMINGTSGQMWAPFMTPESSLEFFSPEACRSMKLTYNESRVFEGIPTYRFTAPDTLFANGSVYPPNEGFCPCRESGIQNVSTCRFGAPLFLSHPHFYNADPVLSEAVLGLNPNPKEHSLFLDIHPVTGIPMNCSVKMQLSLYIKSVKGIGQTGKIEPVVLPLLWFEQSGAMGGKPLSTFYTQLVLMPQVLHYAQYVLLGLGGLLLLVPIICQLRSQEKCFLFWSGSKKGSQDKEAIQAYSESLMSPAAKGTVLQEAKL
* hit, by the source's call; ? = inconclusive; · = no result shown. Only some compounds are listed: those with a hit (about 3.6% of all), similar ones and a draw of the others.

SMILES | MITF act | SR-BI uptake up | Wnt act | HSF1 activator | SR-BI HDL uptake
Clc1ccc2ccc3cccnc3c2n1 | 15 | · | -1 | -4 | ·
CCOc1ccc2[nH]c(=O)c(CN(CC3COCCO3)C(=O)c3ccco3)cc2c1 (stereo not given) | 15 | 42 | · | 7 | -42
Cc1ccc(CN(C)C(=O)c2cc(COc3ccc(F)cc3Cl)on2)o1 | 30 | -1 | 6 | 54* | 1
COc1ccc(C(=O)n2nc(C)cc2Nc2ccccc2)cc1 | 17 | -77 | · | 52* | 77*
CCOC(=O)c1nc(NNC(=O)c2ccc([N+](=O)[O-])cc2)sc1C | · | -91 | 0 | -5 | 91*
NC(=O)c1ccc(NCCc2cccs2)cc1 | · | · | 3 | · | ·
N#C/C(=C\c1ccc[nH]1)C(=O)Nc1ccccc1[N+](=O)[O-] | 5 | -12 | 22 | 61* | 12
COc1ccc(CN2C(=O)c3ccccc3C2c2nnnn2Cc2ccccc2)cc1OC (stereo not given) | · | · | -4 | · | ·
COCc1cc(CN2CCCC(C(=O)Nc3ccc(-c4ccco4)cc3)C2)ccc1OC (stereo not given) | 14 | 4 | -4 | 64* | -4
O=C(C(=O)N1CCC(CNC(=O)c2cccs2)CC1)c1cc2ccccc2o1 | · | · | -1 | · | ·
O=C(O)COc1ccc(/C=N/NC(=O)c2ccc(-c3csc(Nc4ccc(Cl)cc4)n3)cc2)cc1 | 14 | -74 | 1 | 0 | 74*
CC(=O)Oc1ccc(Cn2c(C)c(C(=O)NCc3ccccc3C(F)(F)F)sc2=O)cc1 | · | · | -4 | · | ·
CCOC(=O)C1=CCN(S(=O)(=O)c2ccccc2)C1c1ccc(Cl)cc1 (stereo not given) | · | · | -2 | · | ·
C[C@@H]1CN([C@@H](C)CO)C(=O)CCCn2cc(nn2)CO[C@H]1CN(C)S(=O)(=O)c1ccc(Cl)cc1 | · | · | -1 | · | ·
Cc1nc2ccc(C(=O)NCCCn3ccnc3)cn2c1N(C)CC1CCCCC1 | · | · | 4 | · | ·
CC1=NNC(=O)C1CCC(=O)N/N=C/C(Br)=C/c1ccccc1 (stereo not given) | 38 | 3 | 0 | 88* | -3
CCC(=O)c1ccc(OCc2ccccc2)c(OC)c1 | 101* | -8 | · | 39 | 8
CCCC(=O)Nc1ccc(Cl)c(NC(=O)c2cccnc2)c1 | -17 | -15 | · | -89 | 15
CCOC(=O)c1c(-c2ccc(C)o2)csc1NC(=S)NC(=O)c1ccccc1Br | -4 | -18 | · | 85* | 18
CCc1ccc2oc(C(=O)Nc3nonc3CC)c(C)c2c1 | 90* | 8 | 27 | 42 | -8
Cc1ccc(COc2ccc(C)nc2[N+](=O)[O-])cc1 | · | 14 | 15 | 75* | -14
CCn1c(C(=O)OC)cc2c1ccn2-c1ccc(F)cc1 | 121* | -78 | 84* | 52* | 78*
COc1cccc(CNC(=O)[C@H]2CCCN2C(=O)[C@H]2CCCN2C(=O)N2CCCCC2)c1 | · | · | 4 | · | ·
O=C1c2cccc3c(N4CCCCC4)ccc(c23)C(=O)N1CCO | 59 | 6 | 53* | 109* | -6
CCCCOc1ccc(-c2nnc(-c3ccncc3)o2)cc1 | · | 12 | 15 | 26 | -12
SMILES | MITF act | SR-BI uptake up | Wnt act | HSF1 activator | SR-BI HDL uptake
CCOc1cc(NC(=S)Nc2ccccc2)c(OCC)cc1NC(=O)c1ccccc1 | 6 | -81 | 1 | 8 | 81*
COc1ccc(CN2C(=O)CCC2(C)c2nc3ccccc3[nH]2)cc1 (stereo not given) | · | · | 1 | · | ·
O=C1c2cccc3cccc(c23)C(=O)N1OS(=O)(=O)c1ccccc1 | 15 | 20 | · | 118* | -20
COc1cc(/C=N/NC(=O)c2cccnc2)ccc1OCC(=O)Nc1c(C)cc(C)cc1C | -1 | -71 | -2 | 8 | 71*
COc1cc(C(=O)Nc2ccc(C)cn2)ccc1OCC(=O)N1CCOCC1 | 20 | -6 | 5 | · | 6
COC(=O)c1c(NC(=O)c2ccco2)sc(C)c1C | 1 | -50 | 7 | 1 | 50
CCCOc1ccc(CSc2nc3ccccc3[nH]2)cc1 | 30 | 7 | · | 35 | -7
COc1cccc(Nc2nc(N)c([N+](=O)[O-])c(NCc3ccccc3)n2)c1 | · | -32 | 2 | 70* | 32
COc1ccc(C(=O)CN2Cc3ccccc3C2=N)cc1 | · | -7 | 42* | 19 | 7
NS(=O)(=O)c1ccc(S(=O)(=O)N2CCCC(c3ccccc3)C2)cc1 (stereo not given) | · | · | -2 | · | ·
Cc1cc(C(=O)CSc2nc(N)cc(=O)[nH]2)c(C)n1CCc1ccc(F)cc1 | -12 | -90 | · | 3 | 90*
Clc1ccc(-c2cc3nc(NCc4cccc(Cl)c4)ccn3n2)cc1 | · | · | 6 | · | ·
COc1ccc(CNC(=O)CN(C(=O)c2csnn2)c2cccc3c2CCCC3)cc1 | -5 | -76 | -11 | -8 | 76*
COc1ccc(C2=NN(S(C)(=O)=O)C(c3ccc4nccnc4c3)C2)cc1 (stereo not given) | 38 | 44 | 13 | 92* | -44
COc1ccc(/C=C/CN2CCC(C(=O)NC(c3ccc(F)cc3)c3ccc4ccccc4n3)CC2)cc1 (stereo not given) | · | · | -3 | · | ·
CC(C)C[C@@H](CN1CCCC1CN1C(=S)NC[C@@H]1Cc1ccc(O)cc1)N1C[C@H](Cc2ccc(O)cc2)N(CCc2ccccc2)C1=S (stereo not given in full) | -33 | 177* | -7 | · | -177
COCCCN1C(=O)C(CC(=O)NC2CCCC2)CC(C(=O)N2CCOCC2)=C1C (stereo not given) | · | · | -1 | · | ·
CCn1c(SCCOc2ccc(Cl)cc2)nnc1-c1cccs1 | · | 10 | -5 | 61* | -10
COc1ccc(/C=C(/C(=O)c2cccs2)N2C=CC=CC2=C(C#N)C#N)cc1 | -57 | -38 | -8 | 177* | 38
O=C(c1cc(-c2ccccc2O)on1)N1CCOCC1 | 96* | 19 | 35* | -3 | -19
CC12CCC=CC1=C(C=O)C1C2CCC2(C)C(O)CCC12 (stereo not given) | -24 | 13 | -1 | · | -13
O=C(NCC1CCCO1)C1CC(c2ccccc2Cl)=NO1 (stereo not given) | 12 | 32 | · | -16 | -32
C[C@H](CO)N1C[C@H](C)[C@@H](CN(C)C(=O)NC2CCCCC2)OCc2cn(nn2)CCCC1=O | · | · | -1 | · | ·
COC(=O)N/N=C/c1ccc(-c2cc(Cl)cc(Cl)c2)o1 | 0 | 19 | -1 | 10 | -19
CC(C)(C)c1ccc(-n2nc(C#N)c(Cl)cc2=O)cc1 | -97 | -15 | -9 | 153* | 15
SMILES | MITF act | SR-BI uptake up | Wnt act | HSF1 activator | SR-BI HDL uptake
O=C(O)c1ccc(/C=N/Nc2cccc(C(F)(F)F)c2)cc1 | 111* | 14 | 11 | ? | -14
O=C(c1ccco1)N(Cc1cccc([N+](=O)[O-])c1)c1ccc(Br)cc1 | -8 | -11 | -1 | 14 | 11
COCc1nc2oc3ccccc3c(=O)c2cc1C(=O)OC | 88* | -16 | 17 | 8 | 16
Cc1ccc(OCc2nc3ccccc3n2C(C(=O)NC(C)(C)C)c2ccncc2)cc1 (stereo not given) | · | · | 8 | · | ·
CCOc1ccc(NC(=O)CN(C)C2=NS(=O)(=O)c3ccccc32)cc1 | · | · | 0 | · | ·
Cc1cn([C@H]2C[C@H](O)[C@@H](CCC(=O)NCCc3ccc4ccccc4c3)O2)c(=O)[nH]c1=O | · | · | -4 | · | ·
Cc1ccccc1OCc1nc2ccccc2c(=O)n1/N=C/c1c[nH]c2ccccc12 | 15 | -31 | 1 | 37 | 31
Cc1cccc2cc3c(nc12)SC(=NCC1CCCO1)N(Cc1ccco1)C3 (stereo not given) | -5 | 16 | · | 190* | -16
O=C(c1ccccc1)c1cnc(-c2ccc(Cl)cc2)s1 | · | -14 | 40* | 14 | 14
